# Hits are enriched below; roughly 3.7% of the tested compounds scored in any of these assays.
# b-catenin transl: alters nuclear translocation of beta-catenin in HeLa cells; immunofluorescence imaging; nuclear translocation activity, % at 5 µM; 0.3% of 190,000 active;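 active = nuclear translocation activity above 50% at 5 µM, with a well cell count of 50 or more; inconclusive = wells under 50 cells across six images, flagged as toxic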;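 also: per-cell ratio of nuclear to cytoplasmic median beta-catenin stain intensity; plate controls were DMSO negative control for no effect and GSK-3 inhibitor IX positive control for full effect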
#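 System: Human HeLa cells, endogenous beta-catenin | Compound dosing: 5 µM primary, 0.02–20 µM confirmation | Timing: 24 h compound exposure at 37°C, 5% CO2 | Measured by: Fluorescence imaging of beta-catenin antibody stain plus DAPI | Read-out basis: % activation of per-cell nuclear versus cytoplasmic median beta-catenin signal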
# DTT redox prof: compounds producing H2O2 with reducing agent – biochemical, NIH compound library profiling, artefact control for MLSCN library redox annotation, primary screen; DTT-dependent redox cycling H2O2, phenol red/HRP absorbance; 100% = 100 µM peroxide control, 0% = buffer; activation, % at 10 µM; 0.03% of 200,000 active; AID 878;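 active = activation of at least 50% relative to the plate's high and low controls in the primary single-dose screen; inactive = activation below 50%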;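 also: compound incubated with DTT at 0.8 mM final as the reducing agent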
# Cl transport mod: modulates chloride dependent transport by human KCC2; 2.2% of 190,000 active; KCC2 cells, thallium flux FluoZin-2 fluorescence; B-score of Tl+ flux slope (higher = more flux/activation; lower = inhibition) at 10 µM; AID 1456; Q9H2X9;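 active = thallium flux slope and its plate-corrected score both differing from the plate sample mean at a set confidence after two filtering rounds, in either direction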;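 also: slope of fluorescence scaled to starting intensity during 10 to 20 s after thallium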
# Target sequence (Q9H2X9 whole entry, looked up): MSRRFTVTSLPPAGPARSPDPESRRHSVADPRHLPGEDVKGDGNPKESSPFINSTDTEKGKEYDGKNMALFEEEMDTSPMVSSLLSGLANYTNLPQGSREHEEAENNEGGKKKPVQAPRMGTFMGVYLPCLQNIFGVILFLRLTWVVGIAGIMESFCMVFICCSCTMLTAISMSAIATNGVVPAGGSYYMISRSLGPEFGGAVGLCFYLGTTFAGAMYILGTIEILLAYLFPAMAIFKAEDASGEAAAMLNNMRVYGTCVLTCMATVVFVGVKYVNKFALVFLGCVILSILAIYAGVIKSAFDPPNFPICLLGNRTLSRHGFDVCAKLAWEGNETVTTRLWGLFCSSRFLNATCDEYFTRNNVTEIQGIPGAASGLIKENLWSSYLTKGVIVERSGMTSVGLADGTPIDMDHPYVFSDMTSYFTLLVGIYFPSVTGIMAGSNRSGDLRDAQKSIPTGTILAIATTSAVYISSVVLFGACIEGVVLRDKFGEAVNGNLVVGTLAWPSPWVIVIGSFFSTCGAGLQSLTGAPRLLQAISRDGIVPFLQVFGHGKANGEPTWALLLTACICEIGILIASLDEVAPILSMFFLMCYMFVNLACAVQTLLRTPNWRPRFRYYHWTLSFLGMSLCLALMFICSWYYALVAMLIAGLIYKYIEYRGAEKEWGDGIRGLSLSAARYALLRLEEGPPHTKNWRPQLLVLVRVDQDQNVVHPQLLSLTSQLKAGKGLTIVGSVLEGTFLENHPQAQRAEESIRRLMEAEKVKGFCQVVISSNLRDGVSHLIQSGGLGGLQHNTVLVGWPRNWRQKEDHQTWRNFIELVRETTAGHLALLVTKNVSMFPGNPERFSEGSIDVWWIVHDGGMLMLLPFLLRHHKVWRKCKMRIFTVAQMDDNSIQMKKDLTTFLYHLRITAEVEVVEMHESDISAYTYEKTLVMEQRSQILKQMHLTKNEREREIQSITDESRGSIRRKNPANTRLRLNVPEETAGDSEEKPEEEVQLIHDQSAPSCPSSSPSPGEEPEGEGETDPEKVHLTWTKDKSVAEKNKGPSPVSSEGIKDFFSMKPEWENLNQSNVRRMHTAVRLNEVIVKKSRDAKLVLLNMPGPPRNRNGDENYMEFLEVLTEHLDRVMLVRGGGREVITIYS
# MT stabilize HCS: microtubule stabilization, imaging screen; HeLa tubulin immunostaining HCS, 24 h; share of cells brighter than vehicle mean+2SD; % tubulin-high responders, % at 10 µM; 0.83% of 200,000 active;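 active = plate Z-score above 3 for both tubulin-high and condensed-nucleus cell shares, with cell loss under 80%, at 10 µM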;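 also: anti alpha tubulin signal scored within the nucleus-defined area of each cell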
# ROMK mod: modulates human ROMK potassium channel activity; Tet-inducible ROMK, thallium flux fluorescence; actives lie on both sides; AID 1918; B-score at 10 µM; P48048; 2% of 130,000 active;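 active = signal ratio slope over the read window, or its plate-corrected B-score, at least 3 SD from the plate mean, either direction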;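 also: B-score of the F/F0 ratio slope over 7 to 12 s after thallium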
# KCC2 secondary: KCC2 (human) modulation, secondary assay | 15% of 3,700 active | HEK293-KCC2, thallium flux, FluoZin2 fluorescence; stronger effect = higher value | shares compounds with Cl transport mod | AID 1713 | normalised thallium flux (F/F0 slope) at 10 µM;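 active = thallium flux slope above the same plate's solvent-only control mean plus 3 SD; inconclusive = the two replicate wells disagree; inactive = no significant difference from solvent-only control wells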
# KCC2 bumet counter: thallium flux despite bumetanide block in KCC2 cells, secondary assay 3; HEK293-KCC2 + bumetanide/ouabain, thallium flux FluoZin2; stronger effect = higher value; normalized thallium flux at 10 µM; 49% of 3,700 active; shares compounds with Cl transport mod;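 active = thallium entry rate above the same plate's blocked-transporter control wells by more than 3 SD; inconclusive = the two repeat wells disagree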;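 also: raw slope of fluorescence over initial fluorescence between 10 and 20 s after thallium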
# KCC2 secondary2: confirmation of human KCC2 transport modulators; shares compounds with Cl transport mod; HEK293-KCC2, thallium flux FluoZin2 fluorescence; actives lie on both sides; F/F0 rise rate, 10–20 s post-thallium; normalized thallium flux at 10 µM; 23% of 3,700 active; AID 1715;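 active = thallium flux slope more than 3 SD above or below the plate's solvent-only control mean, mostly below; inconclusive = the two repeat wells disagreed; inactive = no significant shift from solvent-only controls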;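 also: raw slope with 0.1% DMSO as baseline and bumetanide as block control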
# HEK counter1: parental HEK flux effect, counter-screen; shares compounds with Cl transport mod; HEK293 parental cells, thallium flux FluoZin2, ouabain; baseline-ratio fluorescence slope, 10–20 s after thallium; thallium flux rate (normalised fluorescence) at 10 µM; 46% of 3,700 active; AID 1716;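 active = thallium flux rate significantly above the same plate's solvent-only control wells, beyond their mean plus 3 SD; inconclusive = the two replicate wells gave conflicting results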
# KCC2 retest ouab: KCC2 (human) modulation, ouabain retest | raw Tl+ flux slope (below DMSO = inhibition, above = activation) at 10 µM | 48% of 3,700 active | HEK293-KCC2, thallium flux FluoZin2 fluorescence; bidirectional: low = inhibitor, high = activator | shares compounds with Cl transport mod | AID 1717;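 active = thallium flux slope beyond 3 SD from same-plate DMSO control mean in most replicates, usually higher, sometimes lower; inconclusive = repeat tests gave conflicting results; inactive = no significant difference from controls in most replicates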;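 also: slope of initial-normalized fluorescence between seconds 10 and 20 after thallium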
# HEK counter2: parental HEK flux effect, counter-screen 2. thallium flux slope at 10 µM. 33% of 3,700 active. shares compounds with Cl transport mod. HEK293 parental, thallium flux FluoZin-2 fluorescence slope;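 active = thallium flux slope above the same plate's solvent-control mean plus 3 SD in both duplicate wells; inconclusive = duplicate wells that disagreed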;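 also: run without ouabain in cells lacking the KCC2 cotransporter; slope of fluorescence scaled to its starting value between 10 and 20 s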
# An asterisk follows results filed as active; ? = inconclusive; · = no result shown.
SMILES,b-catenin transl,DTT redox prof,Cl transport mod,MT stabilize HCS,ROMK mod,KCC2 secondary,KCC2 bumet counter,KCC2 secondary2,HEK counter1,KCC2 retest ouab,HEK counter2
COc1ccccc1C(=O)NNC1=C(C(=O)C(F)(F)F)CCC1,1,1,4.9*,2,·,0.018,0.044*,0.043*,0.038*,0.041*,0.036*
O=C(/C=C/c1ccc(F)cc1)NCCc1ccc2c(c1)OCCO2,-3,1,-0.7,7,·,·,·,·,·,·,·
O=C(NCc1cccnc1)c1ccc(COc2ccccc2Br)o1,-1,1,-4.7*,6,·,0.0095,0.0056,0.029*,0.0043,0.014*,0.012
O=C(NC(=S)Nc1nc(-c2ccccc2)cs1)c1ccco1,-4,0,16*,3,0.95,?,0.045*,0.03,0.02*,0.032*,0.012*
Cn1c(=O)c2c(nc(N3CCN(c4ccccc4)CC3)n2CCCc2ccccc2)n(C)c1=O,·,3,0.35,2,·,·,·,·,·,·,·
CN(C)S(=O)(=O)c1cccc(NC(=O)CN2C(=O)NC(CCc3ccccc3)C2=O)c1 (configuration not stated),-5,0,-0.075,2,-0.51,·,·,·,·,·,·
COc1ccccc1NC(=S)NC(=O)c1c(-c2ccccc2Cl)noc1C,0,0,3.7*,4,1,0.012,0.028*,0.036,?,0.03*,?
Cc1c(NC(=O)C(C)OC(=O)c2c3c(nc4ccccc24)CCC3)c(=O)n(-c2ccccc2)n1C (configuration not stated),-3,0,-0.053,8,·,·,·,·,·,·,·
O=C(CSc1nccc2ccccc12)N1CCN(c2ccccn2)CC1,-6,-1,-3.3*,2,·,0.0066,0.0045,0.027,0.0076,0.015*,0.01
O=C(CN1CCN(c2ccc(C(F)(F)F)cn2)CC1)NCc1ccc2c(c1)OCO2,-2,·,0.65,·,·,·,·,·,·,·,·
Cc1ccc(C)c(N2CCN(C(=O)CCCN3C(=S)NC(C)(C)CC3C)CC2)c1 (configuration not stated),-1,0,0.32,2,-1.2,·,·,·,·,·,·
Cc1ccc(C)c(SCC(=O)Nc2cccc(S(=O)(=O)NC3=NCCCCC3)c2)c1,-2,0,-2,1,-0.37,·,·,·,·,·,·
CC1=CCC[C@@H]2[C@@](C)(CC/C(C)=C/C(=O)O)[C@H](C)CC[C@@]12C,·,0,3.5*,3,2.1,0.0073,0.012*,0.027,0.015*,?,0.011
OCCN1CCN(CCCN2c3ccccc3Sc3ccc(C(F)(F)F)cc32)CC1,2,0,2.4,3,·,·,·,·,·,·,·
O=C(c1ccc(Cl)nc1)c1cccs1,-1,·,·,·,·,·,·,·,·,·,·
Cc1cc(C)c(C#N)c(Oc2ccc(O)cc2)n1,-2,0,0.78,3,·,·,·,·,·,·,·
Cc1ccc(-n2c(CNc3cccc(Cl)c3)n[nH]c2=S)cc1,-4,0,2.3,3,-0.82,·,·,·,·,·,·
O=C(O)c1ccccc1-c1ccccc1C(=O)Nc1cccc(-c2nc3ccccc3o2)c1,1,-1,-5.8*,1,-0.00074,0.0064,0.0057*,0.026*,?,0.013*,?
CN1CCN(C(=O)NCC23CC4CC(CC(C4)C2)C3)CC1,-1,0,1.2,6,0.092,·,·,·,·,·,·
O=[N+]([O-])c1ccc(N2CCOCC2)cc1O,0,·,·,·,·,·,·,·,·,·,·
CCCCCN1C=CC=C/C1=C\C=C(C#N)C#N,-2,·,-3,·,·,·,·,·,·,·,·
O=C(O)/C=C/C(=O)NC1CCC(CC2CCC(NC(=O)/C=C/C(=O)O)CC2)CC1 (configuration not stated),2,-1,·,2,·,·,·,·,·,·,·
O=C(N1CCOCC1)N1CCN(c2ccccc2)CC1,0,0,1.2,2,·,·,·,·,·,·,·
O=C(Cn1ccc([N+](=O)[O-])n1)NCc1cccnc1,3,-1,-0.0097,1,0.89,·,·,·,·,·,·
CCOC(=O)N1CCC(n2c(SCC(=O)NCc3ccccc3)nc3ccccc3c2=O)CC1,-3,0,-2,6,0.21,·,·,·,·,·,·
SMILES,b-catenin transl,DTT redox prof,Cl transport mod,MT stabilize HCS,ROMK mod,KCC2 secondary,KCC2 bumet counter,KCC2 secondary2,HEK counter1,KCC2 retest ouab,HEK counter2
CC(C)(C)NC(=O)c1ccc(COc2ccccc2Br)o1,-2,-1,·,5,-1.9,·,·,·,·,·,·
CCOc1cc(/C=C2\SC(=S)N(Nc3ccccc3)C2=O)ccc1O,0,-7,-0.21,8,1.1,·,·,·,·,·,·
O=c1ccc(Cc2ccccn2)n[nH]1,-9,0,2.4*,1,1,0.0098,0.0063,0.036,0.008,0.022,0.011
CCCN1C(=O)/C(=C/c2c(NCCCOCC)nc3c(C)cccn3c2=O)SC1=S,-4,-1,·,10,-2,·,·,·,·,·,·
O=C(N/N=C/c1cc(Cl)ccc1O)c1ccccc1Br,2,-2,-0.99,3,0.74,·,·,·,·,·,·
COc1ccc(C(=O)N[C@H](C(=O)NCc2cccs2)C(C)C)cc1,1,-3,0.13,6,-0.78,·,·,·,·,·,·
Cn1c(C(=O)OC(C(=O)NC2CCCC2)c2ccncc2)cc2sccc21 (configuration not stated),3,2,-5.2*,3,·,0.0068,?,0.025*,0.0074,?,0.01
O=C(Cn1nc(-c2ccccc2)ccc1=O)NCc1ccc2c(c1)OCO2,-2,0,-3.3*,5,-1,0.0051,?,0.025*,0.0077,?,0.011
O=C(Nc1nnc(-c2cccs2)o1)c1cc(-c2ccccc2)nc2ccccc12,-2,1,68*,3,-1,0.016*,0.078*,0.037,0.043*,0.061*,0.015*
Cc1noc(C)c1CSc1ncnc2sc3c(c12)CCCCC3,-3,1,78*,4,0.7,0.033*,0.16*,?,0.078*,0.11*,0.028*
Cc1ccc(CNC(=O)c2ccc(N3CCCC3=O)cc2)cc1,3,2,-4.3*,1,·,0.016,0.0046,0.029,0.0074,0.017,0.011
COC(=O)C1Sc2[nH]c(=O)sc2C(c2ccc(Cl)cc2)C1C(=O)OC (configuration not stated),·,-1,·,7,·,·,·,·,·,·,·
C=C/C(C)=C/CC1C(=C)CCC2C(C)(C(=O)O)CCCC12C (configuration not stated),0,·,2.3*,·,·,0.0068,0.0092*,0.031,0.012*,?,0.014*
O=C(/C=N/NC(=O)c1ccc(Cl)cc1Cl)c1ccccc1,-1,·,91*,·,·,0.0062,0.1*,0.062*,0.048*,0.076*,0.039*
Cc1ccc(C)c(C(=O)NC(C)CCc2ccccc2)c1 (configuration not stated),-1,0,-3.5*,5,-0.013,0.0075,0.0044,0.025*,0.0074,?,0.01
